Experimental data published in PubChem BioAssay AID2646 (Broad Institute, 2010).
Activity calls are given as the source filed them.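 Rule for the calls: active = mean cAMP rise at 10 µM above half of the positive control's rise; inactive = the rest.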

System: human washed platelets, cAMP competitive ELISA, 5 min
Test: cAMP induction in washed human platelets – cell-based, competitive ELISA, PGE1 reference, single compound, counter-screen for platelet activation inhibitor project, confirmation (AID 2646)
Conditions: at 10 µM; hits give high values
Procedure, shortened: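 Signal: competitive cAMP ELISA of platelet lysates, optical density; Material: washed human donor platelets; Replication: duplicate samples per compound; Buffer or medium: Acidic Triton X-100 lysis buffer; Controls: PGE1 1 µM high, DMSO 0.3% neutral; Schedule: 5 min treatment.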

CCCC(=O)Nc1cccc(NC(=O)c2ccccc2Br)c1
cAMP elevation, % of PGE1: 43.9% (inactive)
